Test results taken from ChEMBL document CHEMBL1135512 (J Med Chem, 2002).

What was measured:
[1] = Partition coefficient (logD7.0); format: physicochemical; details: octanol/water, pH 7
[2] = Partition coefficient (logP); format: physicochemical; details: octanol/water
[3] = Dissociation constant (pKa); format: physicochemical
[4] = Cytotoxicity against Chinese hamster ovary cells; format: cell-based, Cricetulus griseus
Summary of the method: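 Cells were then exposed to graded drug concentrations for 48 h at 37 °C, 5% CO2. MTT (1 mg/mL in PBS) was added for 3 h, and formazan was dissolved in DMSO and read at 570/630 nm. IC50 came from nonlinear regression versus drug-free wells.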

[5] = In vitro hemolytic concentration on uninfected erythrocytes.; format: functional, Homo sapiens
Summary of the method: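 Washed A+ human erythrocytes were held at 1.5% hematocrit in RPMI 1640 with 10% human serum, 25 mM HEPES and 25 mM NaHCO3. Drug (2 mM to 1 μM final, triplicate) was added for 42 h at 37 °C under 10% O2/6% CO2. Released hemoglobin in supernatant was measured with TMB/H2O2 at 455 nm. HC50 is relative to 5% saponin lysis, by nonlinear regression.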

Plasmodium falciparum [6] = experiment: In vitro inhibitory activity against multidrug-resistant Plasmodium falciparum W2 Indochina; format: functional, organism-based
Summary of the method: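 Clone W2 (Indochina), sorbitol-synchronized, was grown in RPMI 1640 with 10% human serum, 25 mM HEPES and 25 mM NaHCO3, at final parasitemia 0.5% and hematocrit 1.5%. The drug was present for 48 h at 37 °C under 10% O2/6% CO2/84% N2. Growth was read as 3H-hypoxanthine uptake (1 μCi/well). IC50 came from nonlinear regression of log-dose/response as the geometric mean with 95% CI.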

Plasmodium falciparum [7] = experiment: Concentration required to reduce chloroquine IC50 by 50%; format: functional, organism-based
Summary of the method: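 Synergy isotopic microtest on sorbitol-synchronized W2 (Indochina) and 3D7 in RPMI 1640 with 10% human serum, HEPES/NaHCO3, parasitemia 0.5%, hematocrit 1.5%. CQ was combined with subinhibitory fixed DEEA concentrations, and 3H-hypoxanthine was added for 48 h at 37 °C under 10% O2/6% CO2/84% N2. Reversal IC50 is the DEEA concentration halving CQ IC50, found by nonlinear regression of log-dose/IC50.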

Plasmodium falciparum [8] = experiment: Accumulation coefficient of chloroquine at 1 uM-10 uM of DEEA against Plasmodium falciparum W2;Range is from 30-32; format: functional
Summary of the method: (§1)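 W2 infected erythrocytes were suspended in RPMI 1640 with 25 mM HEPES and 25 mM NaHCO3 (2% parasitemia, 2% hematocrit). They were mixed over silicone oil with buffer holding [3H]CQ (26 Ci/mmol) plus DEEA at 1 or 10 μM. Incubation was 1 h at 37 °C under 10% O2/6% CO2/84% N2, followed by 1 min centrifugation. Ratio = parasite [3H]CQ (infected minus uninfected cells) / same-volume buffer.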

Plasmodium falciparum [9] = experiment: Percent reversal against Plasmodium falciparum W2 at 1 uM DEEA; format: functional
Plasmodium falciparum [10] = experiment: Accumulation coefficient of chloroquine at 1 uM-10 uM of DEEA against Plasmodium falciparum W2; Range is from 62-63; format: functional
Plasmodium falciparum [11] = experiment: Accumulation coefficient of chloroquine at 1 uM-10 uM of DEEA against Plasmodium falciparum W2; Range is from 18-16; format: functional
Plasmodium falciparum [12] = experiment: Accumulation coefficient of chloroquine at 1 uM -10 uM of DEEA against Plasmodium falciparum W2; Range is from 15-101; format: functional; summary of the method: as §1
Plasmodium falciparum [13] = experiment: Accumulation coefficient of chloroquine at 1 uM-10 uM of DEEA against Plasmodium falciparum W2; Range is from 61-242; format: functional; summary of the method: as §1
Plasmodium falciparum [14] = experiment: Accumulation coefficient of chloroquine at 1 uM-10 um of DEEA against Plasmodium falciparum W2;Range is from 112-298; format: functional; summary of the method: as §1
Plasmodium falciparum [15] = experiment: Accumulation coefficient of chloroquine at 1 uM-10 uM of DEEA against Plasmodium falciparum W2; Range is from 14-56; format: functional; summary of the method: as §1
[16] = pKa of the compound; format: physicochemical
Plasmodium falciparum [17] = experiment: Accumulation coefficient of chloroquine at 1 uM-10 uM of DEEA against Plasmodium falciparum W2; Range is from 50-159; format: functional; summary of the method: as §1
Plasmodium falciparum [18] = experiment: Accumulation coefficient of chloroquine at 1 um-10 uM of DEEA against Plasmodium falciparum W2;Range is from 14-15; format: functional; summary of the method: as §1
Plasmodium falciparum [19] = experiment: Accumulation coefficient of chloroquine at 1 uM-10 uM of DEEA against Plasmodium falciparum W2; Range is from 19-23; format: functional; summary of the method: as §1
Plasmodium falciparum [20] = experiment: Accumulation coefficient of chloroquine at 1 uM-10 uM of DEEA against Plasmodium falciparum W2; Range is from 16-71; format: functional; summary of the method: as §1
Plasmodium falciparum [21] = experiment: Accumulation coefficient of chloroquine at 1 uM-10 uM of DEEA against Plasmodium falciparum W2; format: functional; summary of the method: as §1
Plasmodium falciparum [22] = experiment: Percent reversal against Plasmodium falciparum W2 at 1 uM DEEA

## CN(C)C(=O)C1C2c3ccccc3C(c3ccccc32)C1C(=O)N(C)C (stereo in doubt; 17)
[1]; read-out: logD
  logD: 1.7
[2]; read-out: logP
  logP: 1.7
[3]
  pKa: -1.34
[4]
  Cytotoxicity: 1558 µM
[5]
  HC50: >2000 µM
Plasmodium falciparum [6]
  IC50: 12.4 µM
Plasmodium falciparum [7]; Plasmodium falciparum
  IC50: 9 µM
Plasmodium falciparum [8]
  Accumulation coefficient: 32
Plasmodium falciparum [9]
  Reversal: 3%

## CCOC(=O)C1C2c3ccccc3C(c3ccccc32)C1N(C)C (configuration not stated)
[1]; read-out: logD
  logD: 3
[2]; read-out: logP
  logP: 3.6
[3]
  pKa: 7.48
[4]
  Cytotoxicity: > 2000 µM
[5]
  HC50: >2000 µM
Plasmodium falciparum [6]; Plasmodium falciparum
  IC50: 34 µM
Plasmodium falciparum [7]; Plasmodium falciparum
  IC50: 3.1 µM
Plasmodium falciparum [10]
  Accumulation coefficient: 63
Plasmodium falciparum [9]
  Reversal: 0%

## CN(C)C1C2c3ccccc3C(c3ccccc32)C1C(=O)O (configuration not stated)
[1]; read-out: logD
  logD: 0.1
[2]; read-out: logP
  logP: 2.7
[3]
  pKa: 8.3
[4]
  Cytotoxicity: > 2000 µM
[5]
  HC50: >2000 µM
Plasmodium falciparum [6]; Plasmodium falciparum
  IC50: > 50 µM
Plasmodium falciparum [11]
  Accumulation coefficient: 18
Plasmodium falciparum [7]; Plasmodium falciparum
  IC50: > 100 µM
Plasmodium falciparum [9]
  Reversal: 0%

## CC1C2c3ccccc3C(c3ccccc32)C1C(=O)Nc1ccncc1 (configuration not stated)
[1]; read-out: logD
  logD: 3.85
[2]; read-out: logP
  logP: 3.85
[3]
  pKa: 5.27
[4]
  Cytotoxicity: > 500 µM
[5]
  HC50: >2000 µM
Plasmodium falciparum [6]; Plasmodium falciparum
  IC50: 833 µM
Plasmodium falciparum [7]; Plasmodium falciparum
  IC50: 1490 µM
Plasmodium falciparum [12]
  Accumulation coefficient: 101
Plasmodium falciparum [9]
  Reversal: 21%

## CN(C)CC1=C(CN(C)C)C2c3ccccc3C1c1ccccc12
[1]; read-out: logD
  logD: 1.26
[2]; read-out: logP
  logP: 3.34
[3]
  pKa: 8.66
[4]
  Cytotoxicity: 920 µM
[5]
  HC50: >2000 µM
Plasmodium falciparum [6]; Plasmodium falciparum
  IC50: 2.5 µM
Plasmodium falciparum [13]
  Accumulation coefficient: 242
Plasmodium falciparum [7]; Plasmodium falciparum
  IC50: 0.8 µM
Plasmodium falciparum [9]
  Reversal: 55%

## CN(C)CC1C2c3ccccc3C(c3ccccc32)C1CN(C)C (stereo in doubt; 19)
[4]
  Cytotoxicity: > 2000 µM
Plasmodium falciparum [6]
  IC50: 4 µM
Plasmodium falciparum [7]
  IC50: 0.4 µM
Plasmodium falciparum [9]
  Reversal: 80%
Plasmodium falciparum [14]
  Accumulation coefficient: 298

## CN(C)CC1C2c3ccccc3C(c3ccccc32)C1CO (configuration not stated)
[1]; read-out: logD
  logD: 0.96
[2]; read-out: logP
  logP: 2.82
[3]
  pKa: 8.86
[4]
  Cytotoxicity: > 2000 µM
[5]
  HC50: >2000 µM
Plasmodium falciparum [6]; Plasmodium falciparum
  IC50: 36 µM
Plasmodium falciparum [15]
  Accumulation coefficient: 56
Plasmodium falciparum [7]; Plasmodium falciparum
  IC50: 0.6 µM
Plasmodium falciparum [9]
  Reversal: 66%

## NCC1C2c3ccccc3C(c3ccccc32)C1CN (configuration not stated)
[1]
  logD: -3.27
[2]
  logP: 1.89
[16]
  pKa: 10.1
[4]
  Cytotoxicity: 465 µM
[5]
  HC50: >2000 µM
Plasmodium falciparum [6]; Plasmodium falciparum
  IC50: 8 µM
Plasmodium falciparum [17]
  Accumulation coefficient: 159
Plasmodium falciparum [7]; Plasmodium falciparum
  IC50: 12.5 µM
Plasmodium falciparum [9]
  Reversal: 7%

## CC1C2c3ccccc3C(c3ccccc32)C1C(=O)Nc1ccccn1 (configuration not stated)
[1]; read-out: logD
  logD: 4.16
[2]; read-out: logP
  logP: 4.17
[3]
  pKa: 5.27
[4]
  Cytotoxicity: 205 µM
[5]
  HC50: 1827 µM
Plasmodium falciparum [6]; Plasmodium falciparum
  IC50: 302 µM
Plasmodium falciparum [18]
  Accumulation coefficient: 15
Plasmodium falciparum [9]
  Reversal: 0%

## CC1C2c3ccccc3C(c3ccccc32)C1C(=O)/N=C/N(C)C (configuration not stated)
[1]; read-out: logD
  logD: 3.26
[2]; read-out: logP
  logP: 3.26
[4]
  Cytotoxicity: > 2000 µM
[5]
  HC50: >2000 µM
Plasmodium falciparum [6]; Plasmodium falciparum
  IC50: 51 µM
Plasmodium falciparum [19]
  Accumulation coefficient: 23
Plasmodium falciparum [7]; Plasmodium falciparum
  IC50: 40 µM
Plasmodium falciparum [9]
  Reversal: 0%

## CN(C)CCNC1CC2c3ccccc3C1c1ccccc12 (configuration not stated)
[1]; read-out: logD
  logD: -1.5
[2]; read-out: logP
  logP: 3.17
[3]
  pKa: 9.48
[4]
  Cytotoxicity: 695 µM
[5]
  HC50: 644 µM
Plasmodium falciparum [6]; Plasmodium falciparum
  IC50: 8 µM
Plasmodium falciparum [20]
  Accumulation coefficient: 71
Plasmodium falciparum [7]; Plasmodium falciparum
  IC50: 0.8 µM
Plasmodium falciparum [9]
  Reversal: 63%

## CC1C2c3ccccc3C(c3ccccc32)C1C(N)=O (configuration not stated)
[1]; read-out: logD
  logD: 2.89
[2]; read-out: logP
  logP: 2.89
[3]
  pKa: -0.89
[4]
  Cytotoxicity: > 2000 µM
[5]
  HC50: >2000 µM
Plasmodium falciparum [6]; Plasmodium falciparum
  IC50: 41 µM
Plasmodium falciparum [21]
  Accumulation coefficient: 22
Plasmodium falciparum [7]; Plasmodium falciparum
  IC50: 20 µM
Plasmodium falciparum [22]
  Reversal: 0%
